What was measured:
Type in all cases: functional
Rattus norvegicus [1] = organism: Rattus norvegicus; test: In vitro inhibitory concentration against Total peroxyl radical-trapping antioxidant parameter(TRAP)
Method in brief: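 Total peroxyl radical-trapping antioxidant parameter taken from spectrophotometric reading at 417 nm of the ABTS cation radical, which forms by one-electron oxidation.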

Rattus norvegicus [2] = organism: Rattus norvegicus; test: In vitro inhibitory concentration against hydroxyl radical (-OH)
Rattus norvegicus [3] = organism: Rattus norvegicus; test: In vitro inhibitory concentration against lipid peroxidation (LPO)
Method in brief: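 Brain mitochondria from male LATI Wistar rats (0.3 mg protein) in 25 mM Tris–HCl pH 7.4 with 0.2 mM ascorbic acid, with or without compound. Peroxidation started with 0.2 mM FeSO4, 60 min at 37 °C. Stopped with 20% TCA, centrifuged, supernatant boiled 20 min with 0.5% thiobarbituric acid. TBA-reactive products read at 535 nm.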

Rattus norvegicus [4] = organism: Rattus norvegicus; test: In vitro inhibitory concentration against NO ([…]); (na: not active)
Method in brief: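 NO generated by thermal breakdown of cupferron (0.2% in ethanol) at 40 °C. Samples at 0.3–100 mM in ethanol mixed with Griess–Ilosvay reagent (0.2% N-(1-naphthyl)ethylenediamine in 0.4 M HCl plus 2% sulfanilamide in 4 M HCl). Free NO estimated indirectly from its nitrite/nitrate products, absorbance read at 540 nm.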

Rattus norvegicus [5] = organism: Rattus norvegicus; test: In vitro inhibitory concentration against peroxynitrite (ONOO-): using pyrogallol red bleaching assay; (na: not active)
Method in brief: (§1)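 Peroxynitrite scavenging measured as pyrogallol red bleaching at 542 nm. ONOO- prepared essentially by the Hughes and Nicklin method.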

Rattus norvegicus [6] = organism: Rattus norvegicus; test: In vitro inhibitory concentration against hydroxyl radical (-OH); (na: not active)
Rattus norvegicus [7] = organism: Rattus norvegicus; test: In vitro inhibitory concentration against peroxynitrite (ONOO-): using pyrogallol red bleaching assay; method in brief: as §1

SMILES	IC50 (Rattus norvegicus [1]) [µM]	IC50 (Rattus norvegicus [2]) [µM]	IC50 (Rattus norvegicus [3]) [µM]	IC50 (Rattus norvegicus [4])	IC50 (Rattus norvegicus [5])	IC50 (Rattus norvegicus [6])	IC50 (Rattus norvegicus [7]) [µM]
CC(C)(C)/[N+]([O-])=C/c1ccc(S(=O)(=O)[O-])cc1S(=O)(=O)[O-].[Na+].[Na+]	437	1500	5490	Not Active	Not Active		
COc1c(C)c(C)c2c(c1C)CCC(C)(/C=[N+](\[O-])C(C)(C)C)O2 (configuration not stated)	2940		23			Not Active	3700
CC(=O)Oc1c(C)c(C)c2c(c1C)CCC(C)(/C=[N+](\[O-])C(C)(C)C)O2 (configuration not stated)	895		10		Not Active	Not Active	
Cc1c(C)c2c(c(C)c1O)CCC(C)(/C=[N+](\[O-])C(C)(C)C)O2 (configuration not stated)	5.5	170	2				3200
CC(=O)Oc1c(C)c(C)c2c(c1C)CCC(C)(/C=[N+](\[O-])C1CC1)O2 (configuration not stated)	117		3.7			Not Active	590
Cc1c(C)c2c(c(C)c1O)CCC(C)(/C=[N+](\[O-])C1CC1)O2 (configuration not stated)	6	150	0.68				1100
CC(C)(C)/[N+]([O-])=C/c1ccccc1	3060	43000	16		Not Active		
COc1c(C)c(C)c2c(c1C)CCC(C)(/C=[N+](\[O-])C1CC1)O2 (configuration not stated)	296		20			Not Active	1200
Cc1c(C)c2c(c(C)c1O)CCC(C)(C(=O)O)O2 (configuration not stated) [TROLOX]	10	60	25				550
